Values after ≈ are worked out from the molar mass of the structure shown. “Also recorded” adds a separate entry of the source. Like-named read-outs stand apart in the source and are kept apart here.
Columns and labels:
[1] = target: Leishmania DNA topoisomerase IB enzyme (LdTopIB) (Leishmania donovani, UniProt A0A3Q8IHS4+Q8WQM6); assay: Inhibition of the relaxation activity of recombinant LdTopIB; type: biochemical; details: plasmid DNA relaxation assay
Method in brief: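 One unit of recombinant Leishmania donovani TopIB was incubated with negatively supercoiled pHOT plasmid DNA for 30 min at 37 °C, with test compound at 3.1–150 or 3.125–100 µM. A DMSO lane served as control. Reactions were stopped with 1% SDS plus 6.1 µg proteinase K. Products were separated on agarose gel and stained with ethidium bromide to score supercoiled, nicked and relaxed topoisomer bands.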

[2] = test system: Leishmania donovani promastigotes; assay: Antiprotozoal activity; type: cell-based; details: for EC50: read-out: L. donovani promastigotes (EC50)
[3] = test system: human TopIB (hTopIB); assay: Inhibition of the relaxation activity of human TopIB; type: biochemical; details: 3.125−100 μM acid 1, 30 min at 37°C
Method in brief: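 Human TopIB relaxed supercoiled pHOT plasmid DNA alongside recombinant LdTopIB, with test compound at 3.125–100 µM and a DMSO vehicle lane. Reactions stopped with 1% SDS plus 6.1 µg proteinase K. Products resolved on agarose gel and stained with ethidium bromide. Supercoiled, nicked and relaxed topoisomer bands scored against a DNA-only lane (0.2 µg plasmid).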

[4] = test system: Murine macrophages; assay: Toxicity towards murine macrophages; type: cell-based; details: for IC50: read-out: Murine macrophages (IC50)
[5] = test system: L. donovani promastigotes; details: at 100 μg/mL; cited from earlier work
[6] = test system: Leishmania donovani promastigotes; details: earlier work; cited from earlier work
[7] = test system: L. donovani; details: cited from earlier work

Row | SMILES | Effectiveness against L. donovani promastigotes (in words) [2] | EC50 [2] [µM] | IC50 [4] [µM] | Effect on motility of L. donovani promastigotes [5] | further results
1 | CCCCCCCCCC/C=C\CCCC(OC)C(=O)O (racemic) [Acid 1, (±)-2-methoxy-6Z-heptadecenoic acid] | not effective against L. donovani promastigotes | 404 ± 11.9 | 484 ± 15.8 |  | Inhibition of LdTopIB (in words) [1]: able to inhibit LdTopIB; Inhibition of hTopIB (in words) [3]: not effective against hTopIB
2 | CCCCCCCCCCC#CCCCC(OC)C(=O)O (racemic) [Acid 2, (±)-2-methoxy-6-heptadecynoic acid] |  | 74 ± 17.1 | > 700 |  | Inhibition of LdTopIB (in words) [1]: inhibit LdTopIB; Toxicity towards murine macrophages (in words) [4]: did not display toxicity towards murine macrophages
3 | CCCCCCCCCCCCCCCC(OC)C(=O)O (racemic) [Acid 3, (±)-2-methoxyheptadecanoic acid] | not effective at all against the parasite | > 1000 | > 1000 |  | Inhibition of LdTopIB (in words) [1]: did not inhibit LdTopIB; also recorded: do not inhibit the enzyme; also recorded: not inhibiting the enzyme
4 | CCCCCCCCCCC#CCCCCC(=O)O [6-heptadecynoic, 6-heptadecynoic acid] |  |  |  |  | EC50 ([2]; Leishmania donovani): 25.1 ± 1.4 µM; Toxicity towards murine macrophages (in words) [4]: considerable toxicity towards murine macrophages; IC50 ([4]; Mus musculus, Macrophage): 21.3 ± 0.9 µM
5 | CCCCCCCCCC/C=C\CCCCC(=O)O [6Z-heptadecenoic, 6Z-heptadecenoic acid] | not effective against L. donovani promastigotes | > 100 | 44.4 ± 1.6 |  | 
6 | CCCCCCCCCCCCCCCCOP(=O)([O-])OCC[N+](C)(C)C [miltefosine] |  |  |  |  | EC50 ([2]; Leishmania donovani): 0.8 ± 0.1 µM; IC50 ([4]; Mus musculus, Macrophage): 1.9 ± 0.4 µM
7 | CCCCCCCCCC(=O)O [n-decanoic acid] |  |  |  | inhibited the motility | 
8 | CCCCCCCCCCCC(=O)O [n-dodecanoic acid] |  |  |  | inhibited the motility | 
9 | CCCCCCCCCCCCCCCCCCCC(=O)O [n-eicosanoic acid] |  |  |  |  | Effectiveness towards L. donovani promastigotes (in words) [6]: not effective at all
10 | CCCCCCCCCCCCCCCCC(=O)O [n-heptadecanoic, n-heptadecanoic acid] | not effective at all against the parasite | > 100 | 52.6 ± 7.5 |  | Effectiveness towards L. donovani promastigotes (in words) [6]: not effective at all
11 | CCCCCCCCCCCCCCCC(=O)O [n-hexadecanoic acid] |  |  |  | inhibited the motility | 
12 | CCCCCCCCCCCCCCCCCC(=O)O [n-octadecanoic acid] |  |  |  |  | MIC against L. donovani [7]: 1390 µM (≈ 395 µg/mL)
13 | CCCCCCCC/C=C\CCCCCCCC(=O)O [oleic acid] |  |  |  | no effect | MIC against L. donovani [7]: 90 µM (≈ 25.4 µg/mL)
